# Beta apoptosis: beta cell apoptosis inhibition. INS-1E cytokine-induced death, ATP luminescence, 48 h; percent of positive-control rescue, neutral wells zero. protection from apoptosis, % (test concentration not listed). hit rate 0.8% among 300,000;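 active = Every replicate reaches about 75%, or at least half do and their mean reaches it too, limit read from the data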;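 note: higher means more ATP so stronger rescue from cytokine killing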
# T cruzi inh: blocks replication of Trypanosoma cruzi; AID 1885; inhibition, % (test concentration not listed); hit rate 1.4% among 300,000; T. cruzi beta-gal in NIH3T3, luminescence, 90 h;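 active = mean inhibition across valid replicates above about 55%, limit read from the data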;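 note: signal also drops with host cell toxicity which is not excluded here; higher percent means less beta-gal luminescence so fewer parasites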
#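 System: Mouse NIH/3T3 fibroblasts infected with β-gal-expressing T. cruzi Tulahuen C4 | Quantity: NIH/3T3 cells, 5,000 per well | Reagent: 5000 reporter trypomastigotes per well | Dosing: Compound pinned at 50 nL/well, DMSO | Schedule: 3 h host attachment, then at least 90 h co-culture | Detection: GalScreen luminescence, 60 min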
# UPR CHOP act: activators of apoptotic arm of unfolded protein response (CHOP) | activation, % at 10 µM | AID 449763 | hit rate 0.34% among 330,000 | CHO-CHOP luciferase reporter, UPR activation, luminescence; percent of tunicamycin response over DMSO baseline;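 active = at 10 µM dose, activation of 40% or more, normalized to positive control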
#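 Assay system: CHO cells with stable CHOP pathway luciferase reporter; Buffer or medium: F12 plus 10% serum; Times: 16-18 h cell attachment, then 6 h compound exposure, 37 °C; Signal: luciferase luminescence; Read-out basis: percent activation relative to tunicamycin control; Control set: tunicamycin high control, DMSO low control.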
# XBP1 UPR activ: activators of adaptive arm of unfolded protein response (XBP1) | CHO-XBP1 luciferase reporter, IRE1-XBP1 UPR activation, luminescence; percent of tunicamycin response, DMSO as zero | activation, % at 20 µM | hit rate 0.33% among 330,000;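 active = versus positive control, 20 µM dose yields 30% or more activation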
#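 Material: IRE1-XBP1 luciferase reporter CHO line / Quantity: one thousand reporter cells per well / Buffer or medium: F12 with 10% serum / Compound: 20 µM single concentration, DMSO 1% / Times: 6 h treatment, 37 °C / Detection: Steady-Glo luciferase glow luminescence, 10 min after reagent addition / Benchmarks: tunicamycin high, DMSO low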
# Mdm2-MdmX inh: inhibitors of human Mdm2/MdmX interaction; O15151+Q00987; SaOS-2 split-luciferase Mdm2/MdmX complementation, luminescence; inhibition, % at 8 µM; hit rate 3% among 330,000;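 active = inhibition of at least 50% at 8 µM in the primary screen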
# Target sequence (O15151 whole entry, looked up): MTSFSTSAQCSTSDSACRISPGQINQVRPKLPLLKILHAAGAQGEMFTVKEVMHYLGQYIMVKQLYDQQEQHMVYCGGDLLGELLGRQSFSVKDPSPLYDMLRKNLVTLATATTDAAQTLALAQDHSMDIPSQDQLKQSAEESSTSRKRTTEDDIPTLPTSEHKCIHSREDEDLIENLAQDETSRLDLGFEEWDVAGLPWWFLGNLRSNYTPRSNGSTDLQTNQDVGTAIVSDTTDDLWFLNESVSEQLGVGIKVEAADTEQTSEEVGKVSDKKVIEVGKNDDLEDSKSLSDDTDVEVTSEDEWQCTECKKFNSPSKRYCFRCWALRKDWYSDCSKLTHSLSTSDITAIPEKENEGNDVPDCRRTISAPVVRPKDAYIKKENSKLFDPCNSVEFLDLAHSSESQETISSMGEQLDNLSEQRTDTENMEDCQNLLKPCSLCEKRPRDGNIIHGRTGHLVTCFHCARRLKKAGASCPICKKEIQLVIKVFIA
# Target sequence (Q00987 whole entry, looked up): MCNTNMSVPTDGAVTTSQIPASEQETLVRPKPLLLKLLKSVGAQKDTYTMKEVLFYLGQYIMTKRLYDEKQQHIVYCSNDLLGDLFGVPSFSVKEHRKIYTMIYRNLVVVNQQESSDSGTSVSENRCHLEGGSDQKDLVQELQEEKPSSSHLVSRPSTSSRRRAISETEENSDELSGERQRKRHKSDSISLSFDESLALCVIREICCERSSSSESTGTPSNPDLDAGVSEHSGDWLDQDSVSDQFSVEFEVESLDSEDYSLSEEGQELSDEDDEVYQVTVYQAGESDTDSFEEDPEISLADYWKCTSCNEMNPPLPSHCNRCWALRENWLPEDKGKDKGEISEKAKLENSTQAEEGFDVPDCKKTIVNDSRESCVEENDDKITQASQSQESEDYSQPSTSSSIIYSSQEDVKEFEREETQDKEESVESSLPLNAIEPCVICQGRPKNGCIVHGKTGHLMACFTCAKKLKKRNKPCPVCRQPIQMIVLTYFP
# CSC inhib: blocks cancer stem cells; cancer stem cell-like cells viability, luminescence; inhibition, % at 7.5 µM; hit rate 1.1% among 300,000; in the data active = inhibition above about 75%; tested in HMLE shEcad cells
# Mdm2 MdmX conf: confirmation of human Mdm2/MdmX interaction inhibitors | shares compounds with Mdm2-MdmX inh | Mdm2-MdmX binding, luminescent assay | inhibition, % at 8 µM | hit rate 55% among 10,000; in the data active = inhibition above about 40%
# FLuc counter: inhibits full-length luciferase, flagging false Mdm2/MdmX hits | shares compounds with Mdm2-MdmX inh | hit rate 77% among 6,200 | inhibition, % at 8 µM | SaOS-2 full-length luciferase counterscreen, luminescence | AID 504607;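 active = mean inhibition at 8 µM reaching about 37%, which flags the compound as non-specific, limit read from the data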;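 note: p53-null SaOS-2 cells with luciferase driven by a doxycycline-inducible promoter; compound on cells about two nights before reading with doxycycline added after day one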
# Numbers stand for hits; – = inactive; · = no result shown. Most compounds without a hit are left out; they make up all but 5% or so of the library.
SMILES,Beta apoptosis,T cruzi inh,UPR CHOP act,XBP1 UPR activ,Mdm2-MdmX inh,CSC inhib,Mdm2 MdmX conf,FLuc counter
CC(C)Cn1c(CCCNC(=O)c2ccco2)nc2ccccc21,–,–,–,–,–,–,·,·
O=S(=O)(c1ccc(Cl)cc1)N1c2ccccc2Oc2nc3ccccc3nc21,–,–,–,–,–,–,·,·
COc1cccc(-c2cc(C(=O)N3CCOCC3)no2)c1,–,–,–,–,–,–,·,·
CCOc1ccc(NC2=C(Cl)C(=O)N(Cc3ccccc3)C2=O)cc1,–,–,–,–,–,–,·,·
COc1ccccc1C1(CC(=O)Nc2nccs2)CCOC(C(C)C)C1 (stereo not drawn),–,–,–,–,–,–,·,·
O=C1N[C@@H](Cc2ccccc2)C(=O)N2[C@H]3Nc4ccccc4[C@@]3([C@]34C[C@H]5C(=O)N[C@@H](Cc6ccccc6)C(=O)N5[C@H]3Nc3ccccc34)C[C@@H]12,–,–,–,–,53,–,–,·
Cn1c(=O)oc2cc(S(=O)(=O)N3CCCc4ccccc43)ccc21,–,–,–,–,54.6,–,59.2,65.2
C/C(=N\OCC(=O)OCC(=O)N(C)c1ccccc1)c1ccc2c(c1)OCO2,–,·,–,–,–,·,·,·
Oc1ccc(CCNc2c3ccccc3nc3ccccc23)cc1O,–,–,–,–,64.0,76.1,51.2,76.2
Cc1ccc(SCC(=O)OCC(=O)NCCCc2ccccc2)cc1,–,–,–,–,–,–,·,·
CCN1CCN(c2c(Cl)cccc2NC(=O)c2ccc([N+](=O)[O-])o2)CC1,103.3,–,–,–,54.6,–,–,·
COc1cc(OC)c2c(-c3cccc(-c4cccc(C)c4)c3)cc(=O)oc2c1,·,·,–,–,–,·,·,·
O=C(CCl)Nc1cccc(S(=O)(=O)NC2=NCCC2)c1,–,–,–,–,53.5,–,43.8,68.2
O=C(c1ccccc1NS(=O)(=O)c1cccc([N+](=O)[O-])c1)N1CCOCC1,–,–,–,–,–,–,·,·
Nc1nc(N)c2cc(Sc3ccc4ccccc4c3)ccc2n1,108.7,58.5,–,–,100.2,119.2,61.5,37.5
O=S(=O)(Nc1nc2ccccc2nc1Nc1ccc(N2CCOCC2)cc1)c1cc(Cl)ccc1Cl,84,–,–,–,68,86,–,73
Cc1cccc(C(=O)O/N=C(\N)c2ccc(Cl)cc2)c1,–,–,–,–,51,–,–,·
Cc1ccccc1NC(=O)COC(=O)/C=C/c1cn(-c2ccccc2)nc1-c1cccnc1,–,–,–,–,–,–,·,·
COc1ccc(-c2ccc3c(c2)S(=O)(=O)c2cccc(C(=O)NC4CCCC4)c2C3=O)cc1OC,–,·,–,–,–,–,·,·
O=C(NC1CC2CCCC(C1)N2C(=S)Nc1ccccc1)C1CC1 (stereo not drawn),–,–,–,–,–,–,·,·
CC[C@H](C)[C@@H](CN[C@H](CCCCNC)CNC)NCC1CCCC1,–,–,–,–,–,–,·,·
O=S1(=O)CCOCCN1Cc1ccc(Cl)cc1Cl,–,–,–,–,–,–,·,·
S=C(NCc1cccs1)Nc1cccc(Cl)c1,–,–,–,–,–,–,·,·
CCCCCOc1ccc(C(=O)CCC(=O)N2CCCC2)cc1,–,–,–,–,–,–,·,·
O=[N+]([O-])c1ccc(O)c(Nc2ncnc3ccccc23)c1,–,–,–,–,60.2,–,–,·
SMILES,Beta apoptosis,T cruzi inh,UPR CHOP act,XBP1 UPR activ,Mdm2-MdmX inh,CSC inhib,Mdm2 MdmX conf,FLuc counter
O=C(COc1ccc(F)cc1)Nc1nc(-c2ccccn2)cs1,–,–,–,–,64,–,70,62
Cc1ccc(NC(=O)c2cc3c(=O)oc4ccccc4c3s2)nc1,–,–,–,–,63,–,–,·
N/C(=N\OC(=O)c1cccc2ccccc12)c1ccc(Br)cc1,–,–,–,–,98,–,80,94
Cc1ccc(CNC(=O)Cc2ccc(-c3ccccc3)cc2)cc1,–,–,–,–,57.6,–,60.8,73.2
O=C(c1ccc([N+](=O)[O-])o1)N1CCN(c2nc3c(Cl)cccc3s2)CC1,·,58.8,–,–,56.5,–,42.7,64.5
CC(=O)OCCNc1cc(SCc2ccco2)c2nonc2c1[N+](=O)[O-],–,–,·,·,·,–,·,·
Cc1ccc(SCC(=O)OCC(=O)N(CCC#N)c2ccccc2)cc1C,–,–,–,–,–,–,·,·
COc1cccc(/C=C/C(=C2/C(=O)N(c3ccccc3)N=C2C)c2ccc(Br)cc2)c1OC,·,–,–,–,58.7,75.5,–,·
CCc1noc(C)c1C(=O)N1CCCC(C(=O)c2cc(F)ccc2F)C1 (stereo not drawn),–,–,–,–,–,–,·,·
CCOc1cc2nc(-c3ccc(OC)c(OC)c3)nc(N3CCOCC3)c2cc1OC,–,–,–,–,52.9,–,45.3,82.7
O=C1C=CC(=O)N1CCNc1ncc(C(F)(F)F)cc1Cl,·,57,–,–,63,·,68,53
CCn1c(CNC(=O)c2ccccc2Br)nnc1SCC(=O)NC1=NCCS1,–,–,–,–,–,–,·,·
Cc1ccc(CNC(=O)c2cc3c(=O)n4ccccc4nc3n(Cc3ccco3)c2=N)cc1,–,–,–,–,–,–,·,·
Cc1ccc(C(=O)NCCc2nnc3ccc(SCC(=O)N4CCCCC4)nn23)cc1,–,–,–,–,–,–,·,·
Oc1cc(Nc2cccnc2)cc2cccnc12,–,·,–,–,66.3,·,–,·
CCCCOc1ccc(/C=N/NC(=O)c2nnn(-c3nonc3N)c2CN2CCCCCC2)cc1,–,–,–,–,–,–,·,·
O=C(NCC(c1cccs1)N1CCOCC1)c1cn(-c2ccccc2)nc1-c1ccc(Cl)cc1 (stereo not drawn),–,–,–,–,63.0,–,–,·
COc1ccc(CNC(=O)[C@H](Cc2c[nH]c3ccccc23)NC(=O)[C@@H]2Cc3ccccc3CN2)cc1,–,–,–,–,–,–,·,·
CS(=O)c1nc(-c2ccc(Br)cc2)cc(-c2ccccc2)c1C#N (stereo not drawn),–,–,162,–,100,75,87,–
N#Cc1ccc(-c2csc(NNC(=O)c3ccc(Br)cc3)n2)cc1,77.7,·,–,–,77.2,–,58.8,–
CCc1nc(Nc2ccc(O)cc2)c2oc3ccccc3c2n1,–,–,–,–,51,–,–,·
O=C(Nc1cccc(Cl)c1)Nc1nnc(CSCCOc2ccc(Cl)cc2)s1,139.3,–,–,–,98.7,–,90.3,–
COc1cccc(/C=C/C(=C2/C(=O)N(c3ccccc3)N=C2C)c2ccccc2)c1OC,–,–,–,–,–,–,·,·

# Screens as filed in PubChem BioAssay.
